Results reported in ChEMBL document CHEMBL1914438, “Synthesis and biological activity of novel N-cycloalkyl-(cycloalkylaryl)-2-[(3-R-2-oxo-2H-[1,2,4]triazino[2,3-c]quinazoline-6-yl)thio]acetamides” (2011).
Calls of active or inactive are those of the source. The calls are words filed in the database; no cut-off is given here.

Key:
Escherichia coli [1] = assay: Antibacterial activity against Escherichia coli at 1 to 5 mg/mL after 24 hrs by stiff-plate agar-diffusion method; type: functional, organism-based
Method in brief: (§1)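 Agar diffusion (stiff plate) with test substances at 5 mg/mL in grooves, allowed to diffuse into nutrient agar; inoculum 10^9 c.f.u./mL; bacteria incubated 24 h at 35 °C. Read-out: inhibition zone diameter (not sensitive 11–15 mm, sensitive 16–25 mm, highly sensitive >25 mm). Vancomycin and oxacillin as standards; three repeats.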

[2] = tested on: Photobacterium leiognathi; assay: Antibacterial activity against Photobacterium leiognathi Sh1 assessed as inhibition of bacterial luminescence at 0.1 mg/mL after 10 mins by bioluminometry-based chronic action test; type: functional; design: scale not given: the % may be the effect or the level left
Method in brief: (§2)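 Chronic (growth plus luminescence) test with P. leiognathi Sh1 at 10^5 cells/mL in chloride solution, compounds added in DMSO. After 10 min at 25 °C, growth medium added at 1:50 and the mix incubated 16–18 h at 30 °C. Luminescence then measured by bioluminometer as % of untreated control. Tetracycline reference.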

[3] = tested on: Photobacterium leiognathi; assay: Antibacterial activity against Photobacterium leiognathi Sh1 assessed as inhibition of bacterial luminescence at 0.025 mg/mL after 10 mins by bioluminometry-based acute action test; type: functional; design: scale not given: the % may be the effect or the level left
Method in brief: (§3)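 Marine P. leiognathi Sh1 (Azov Sea shrimp isolate) diluted in chloride solution to 10^5 cells/mL; compounds suspended in DMSO mixed with 1 mL bacterial suspension. Acute test: 10 min at 25 °C, then bioluminescence measured by bioluminometer as % of compound-free control. Tetracycline reference.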

Mycobacterium [4] = assay: Antibacterial activity against Mycobacterium luteum at 1 to 5 mg/mL after 24 hrs by stiff-plate agar-diffusion method; type: functional, organism-based; method in brief: as §1
[5] = tested on: Photobacterium leiognathi; assay: Antibacterial activity against Photobacterium leiognathi Sh1 assessed as inhibition of bacterial luminescence at 0.25 mg/mL after 10 mins by bioluminometry-based chronic action test; type: functional; design: scale not given: the % may be the effect or the level left; method in brief: as §2
Yamadazyma tenuis [6] = assay: Antifungal activity against Candida tenuis at 1 to 5 mg/mL after 48 to 72 hrs by stiff-plate agar-diffusion method; type: functional, organism-based
Method in brief: (§4)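 Fungal plates run by stiff-plate agar diffusion, substances applied to grooves at 5 mg/mL; 10^9 c.f.u./mL cells; incubation 48–72 h at 28–30 °C. Inhibition zone diameter scored (11–15 mm not sensitive, 16–25 mm sensitive, >25 mm highly sensitive). Nystatin standard; experiments done three times.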

[7] = tested on: Photobacterium leiognathi; assay: Antibacterial activity against Photobacterium leiognathi Sh1 assessed as inhibition of bacterial luminescence at 0.25 mg/mL after 10 mins by bioluminometry-based acute action test; type: functional; design: scale not given: the % may be the effect or the level left; method in brief: as §3
Staphylococcus aureus [8] = assay: Antibacterial activity against Staphylococcus aureus at 1 to 5 mg/mL after 24 hrs by stiff-plate agar-diffusion method; type: functional, organism-based; method in brief: as §1
[9] = tested on: Photobacterium leiognathi; assay: Antibacterial activity against Photobacterium leiognathi Sh1 assessed as inhibition of bacterial luminescence at 0.025 mg/mL after 16 to 18 hrs by bioluminometry-based chronic action test; design: scale not given: the % may be the effect or the level left
[10] = tested on: Photobacterium leiognathi; assay: Antibacterial activity against Photobacterium leiognathi Sh1 assessed as inhibition of bacterial luminescence at 0.1 mg/mL after 10 mins by bioluminometry-based acute action test; type: functional; design: scale not given: the % may be the effect or the level left; method in brief: as §3
Aspergillus niger [11] = assay: Antifungal activity against Aspergillus niger at 1 to 5 mg/mL after 48 to 72 hrs by stiff-plate agar-diffusion method; type: functional, organism-based; method in brief: as §4
SK-OV-3 = assay: Cytotoxicity against human SKOV3 cells assessed as cell growth at 10^-5 M after 48 hrs by SRB assay; type: functional; details: SK-OV-3, 48 h, read-out: Activity
Method in brief: (§5)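 NCI human tumor cell line panel from nine cancer types. Each line was inoculated and preincubated 24–48 h, then exposed to a single concentration (10^-5 M) for 48 h. Growth was read by sulforhodamine B protein staining, measured spectrophotometrically. Value reported as percent growth of treated cells relative to untreated controls.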

SNB-75 = assay: Cytotoxicity against human SNB75 cells assessed as cell growth at 10^-5 M after 48 hrs by SRB assay; type: functional; details: SNB-75, 48 h, read-out: Activity; method in brief: as §5
[12] = tested on: Photobacterium leiognathi; assay: Antibacterial activity against Photobacterium leiognathi Sh1 at 0.1 to 0.25 ug/mL; type: functional, organism-based
CCRF-CEM = assay: Cytotoxicity against human CCRF-CEM cells assessed as cell growth at 10^-5 M after 48 hrs by SRB assay; type: functional; details: read-out: Activity
Method in brief: (§6)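 NCI 60-cell-line one-dose primary screen: cells inoculated and preincubated 24–48 h, then test agent added at a single 10^-5 M concentration for a further 48 h. Endpoint is sulforhodamine B protein staining read spectrophotometrically. Reported as percent growth relative to untreated control cells.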

A549 = assay: Cytotoxicity against human A549 cells assessed as cell growth at 10^-5 M after 48 hrs by SRB assay; type: functional; details: A549, 48 h, read-out: Activity; method in brief: as §6
U-251 = assay: Cytotoxicity against human U251 cells assessed as cell growth at 10^-5 M after 48 hrs by SRB assay; type: functional; details: U-251, 48 h, read-out: Activity; method in brief: as §5
PC-3 = assay: Cytotoxicity against human PC3 cells assessed as cell growth at 10^-5 M after 48 hrs by SRB assay; type: functional; details: PC-3, 48 h, read-out: Activity; method in brief: as §5
[13] = tested on: Photobacterium leiognathi; assay: Antibacterial activity against Photobacterium leiognathi Sh1 assessed as inhibition of bacterial luminescence at 0.025 mg/mL after 10 mins by bioluminometry-based chronic action test; type: functional; design: scale not given: the % may be the effect or the level left; method in brief: as §2
K562 = assay: Cytotoxicity against human K562 cells assessed as cell growth at 10^-5 M after 48 hrs by SRB assay; type: functional; details: K562, 48 h, read-out: Activity; method in brief: as §6
UO-31 = assay: Cytotoxicity against human UO31 cells assessed as cell growth at 10^-5 M after 48 hrs by SRB assay; type: functional; details: UO-31, 48 h, read-out: Activity; method in brief: as §5
UACC-257 = assay: Cytotoxicity against human UACC257 cells assessed as cell growth at 10^-5 M after 48 hrs by SRB assay; type: functional; details: UACC-257, 48 h, read-out: Activity; method in brief: as §5
M14 = assay: Cytotoxicity against human M14 cells assessed as cell growth at 10^-5 M after 48 hrs by SRB assay; type: functional; details: M14, 48 h, read-out: Activity; method in brief: as §6
SR = assay: Cytotoxicity against human SR cells assessed as cell growth at 10^-5 M after 48 hrs by SRB assay; type: functional; details: read-out: Activity; method in brief: as §5
Mycobacterium [14] = assay: Antibacterial activity against Mycobacterium luteum assessed as zone of inhibition at 0.1 mg/mL after 24 hrs by stiff-plate agar-diffusion method; type: functional; details: read-out: DIZ
Aspergillus niger [15] = assay: Antifungal activity against Aspergillus niger assessed as zone of inhibition at 0.1 mg/mL after 48 to 72 hrs by stiff-plate agar-diffusion method; type: functional; details: read-out: DIZ
Mycobacterium [16] = assay: Antibacterial activity against Mycobacterium luteum assessed as zone of inhibition at 0.5 mg/mL after 24 hrs by stiff-plate agar-diffusion method; type: functional; details: read-out: DIZ
Escherichia coli [17] = assay: Antibacterial activity against Escherichia coli assessed as zone of inhibition at 0.5 mg/mL after 24 hrs by stiff-plate agar-diffusion method; type: functional; details: read-out: DIZ
Staphylococcus aureus [18] = assay: Antibacterial activity against Staphylococcus aureus assessed as zone of inhibition at 0.1 mg/mL after 24 hrs by stiff-plate agar-diffusion method; type: functional; details: read-out: DIZ
Aspergillus niger [19] = assay: Antifungal activity against Aspergillus niger assessed as zone of inhibition at 0.5 mg/mL after 48 to 72 hrs by stiff-plate agar-diffusion method; type: functional; details: read-out: DIZ
Yamadazyma tenuis [20] = assay: Antifungal activity against Candida tenuis assessed as zone of inhibition at 0.5 mg/mL after 48 to 72 hrs by stiff-plate agar-diffusion method; type: functional; details: read-out: DIZ
Staphylococcus aureus [21] = assay: Antibacterial activity against Staphylococcus aureus assessed as zone of inhibition at 0.5 mg/mL after 24 hrs by stiff-plate agar-diffusion method; type: functional; details: read-out: DIZ
Yamadazyma tenuis [22] = assay: Antifungal activity against Candida tenuis assessed as zone of inhibition at 0.1 mg/mL after 48 to 72 hrs by stiff-plate agar-diffusion method; type: functional; details: read-out: DIZ
Escherichia coli [23] = assay: Antibacterial activity against Escherichia coli assessed as zone of inhibition at 0.1 mg/mL after 24 hrs by stiff-plate agar-diffusion method; type: functional; details: read-out: DIZ
CAKI-1 = assay: Cytotoxicity against human Caki1 cells assessed as cell growth at 10^-5 M after 48 hrs by SRB assay; type: functional; details: CAKI-1, 48 h, read-out: Activity; method in brief: as §6
SK-MEL-5 = assay: Cytotoxicity against human SK-MEL-5 cells assessed as cell growth at 10^-5 M after 48 hrs by SRB assay; type: functional; details: SK-MEL-5, 48 h, read-out: Activity; method in brief: as §5
SF-295 = assay: Cytotoxicity against human SF295 cells assessed as cell growth at 10^-5 M after 48 hrs by SRB assay; type: functional; details: SF-295, 48 h, read-out: Activity; method in brief: as §5
MOLT-4 = assay: Cytotoxicity against human MOLT4 cells assessed as cell growth at 10^-5 M after 48 hrs by SRB assay; type: functional; details: MOLT-4, 48 h, read-out: Activity; method in brief: as §5
EKVX = assay: Cytotoxicity against human EKVX cells assessed as cell growth at 10^-5 M after 48 hrs by SRB assay; type: functional; details: read-out: Activity; method in brief: as §6
[24] = in the assay text read “after 16 to 18 hrs” for “after 10 mins”

Row | SMILES | Activity (Escherichia coli [1]) | Activity [2, 24] [%] | Activity [3] [%] | Activity (Mycobacterium [4]) | Activity [5, 24] [%] | Activity (Yamadazyma tenuis [6]) | Activity [7] [%] | Activity (Staphylococcus aureus [8]) | Activity [10] [%] | Activity (Aspergillus niger [11]) | growth at 10 µM (SK-OV-3) [%] | growth at 10 µM (SNB-75) [%] | Activity [12] | growth at 10 µM (CCRF-CEM) [%] | growth at 10 µM (A549) [%] | growth at 10 µM (PC-3) [%] | Activity [13, 24] [%] | growth at 10 µM (K562) [%] | growth at 10 µM (UO-31) [%] | growth at 10 µM (UACC-257) [%] | also measured
1 | CCC1C2CCC(C2)C1NC(=O)CSc1nc2ccccc2c2nc(=O)c(-c3ccc(C)cc3)nn12 (stereo unspecified) | inactive | 120 | 110 | inactive | 44 | inactive | 120 | inactive | 96 | inactive | – | – | – | – | – | – | – | – | – | – | Activity [9]: 100%
2 | O=C(O)CSc1nc2ccccc2c2nc(=O)c(-c3ccccc3)nn12 | inactive | 40.9 | 100 | inactive | 3.6 | inactive | 50 | inactive | 75 | inactive | 97 | 86.6 | inactive | 92.5 | 82.5 | 90.8 | 34 | 92 | 89 | 93.2 | growth at 10 µM (U-251): 91.4%; growth at 10 µM (M14): 96.8%; growth at 10 µM (SR): 91.9%
3 | COc1ccc(-c2nn3c(SCC(=O)Nc4ccc(C56CC7CC(CC(C7)C5)C6)cc4)nc4ccccc4c3nc2=O)cc1 | – | – | 76.6 | – | – | – | 59.57 | – | 59.57 | – | – | – | – | – | – | – | – | – | – | – | zone of inhibition at 100 µg/mL (Mycobacterium [14]): 0 mm; zone of inhibition at 100 µg/mL (Aspergillus niger [15]): 0 mm; Activity [2]: 34.62%; zone of inhibition at 500 µg/mL (Mycobacterium [16]): 0 mm; zone of inhibition at 500 µg/mL (Escherichia coli [17]): 0 mm; Activity [5]: 76.92%; zone of inhibition at 100 µg/mL (Staphylococcus aureus [18]): 7 mm; Activity [13]: 48.72%; zone of inhibition at 500 µg/mL (Aspergillus niger [19]): 0 mm; zone of inhibition at 500 µg/mL (Yamadazyma tenuis [20]): 0 mm; zone of inhibition at 500 µg/mL (Staphylococcus aureus [21]): 0 mm; zone of inhibition at 100 µg/mL (Yamadazyma tenuis [22]): 0 mm; zone of inhibition at 100 µg/mL (Escherichia coli [23]): 0 mm
4 | Cc1ccc(-c2nn3c(SCC(=O)O)nc4ccccc4c3nc2=O)cc1 | inactive | 255.3 | 91.7 | inactive | 0 | inactive | 0 | inactive | 20 | inactive | 89.9 | 74.2 | inactive | 95.6 | 96.5 | 86.5 | 93.3 | 94.5 | 85.3 | 95.1 | growth at 10 µM (CAKI-1): 82.8%; growth at 10 µM (SK-MEL-5): 96%; growth at 10 µM (SF-295): 84.3%; growth at 10 µM (MOLT-4): 84.9%; growth at 10 µM (EKVX): 95%; growth at 10 µM (SR): 68%
